This passage reports Tm and folding enthalpy results from the array DNA melting data of Ke et al. (doi:10.1101/2024.01.08.574731).

Data set [1] is described as follows: melting temperature; fluorescence melt of hairpins on a sequencing array, two-state fit, raised by 9.35 °C to match UV melts. The following applies: sodium 0.088 M. Put shortly:
(§1)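 Melting temperature and folding enthalpy were obtained by bootstrapped two-state fitting. Fits used Cy3 fluorescence of library hairpins with annealed Cy3 and quencher oligos on a sequenced MiSeq flow cell, imaged in 50 mM Na-HEPES pH 8.0, 25 mM NaCl in 2.5 °C steps up to 60 °C and normalised to pre-quench Cy3 and control constructs. Four replicates were combined by inverse-variance weighting, and fitted temperatures were raised by 9.35 °C to match UV melts.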

A short description of data set [2]: folding enthalpy; higher = less favourable; fluorescence melt of hairpins on a sequencing array, two-state fit. The following applies: sodium 0.088 M. The method, boiled down:
as §1

As for GCACGAACGAAAGTTTGC (((..(((....)))))), in data set [1], the Tm was 33.5 °C. Also, the folding enthalpy in data set [2] is -17.1 kcal/mol.
GGTTAATCGAAAGATACC (((..(((....)))))): the Tm in data set [1] turned out to be 29.2 °C. Moreover, the folding enthalpy in data set [2] was -17.1 kcal/mol.
For GATCCCATATGGGATC ((((((....)))))) the same measures were 61.8 °C and -35.3 kcal/mol.
For GGCAACGAAAGTTCTGCC ((((((....)))..))) the same measures were 40.4 °C and -27.3 kcal/mol.
In the same order, the values of GATCTCATCTGAGATC ((((((....)))))) are 53.6 °C and -39.9 kcal/mol.
With GAAATGGGAAACCATTTC (((((((....))))))), the Tm in data set [1] is 53.9 °C. In data set [2], the folding enthalpy was -37.5 kcal/mol.
For GGTAGTCCGAAAGGAACC (((..(((....)))))) the same measures were 27.1 °C and -12.4 kcal/mol.
For the sequence CGGGCGGAAACGCTTCCG ((((((....)))..))), in data set [1], the Tm turned out to be 41 °C. Also, the folding enthalpy in data set [2] is -17.9 kcal/mol.
Consider GACTGAGGAAACCCAGTC (((((.(....).))))), for which the Tm in data set [1] turned out to be 44.8 °C. For the same sequence, in data set [2], the folding enthalpy is -33.7 kcal/mol.
Take GATCAGTCCCCTGATC ((((((....)))))): the Tm in data set [1] was 49.3 °C. In data set [2], the folding enthalpy is -35.7 kcal/mol.
Turning to GATCATAATATGATC ((((((...)))))), the Tm in data set [1] is 46.3 °C. Moreover, the folding enthalpy in data set [2] was -30.7 kcal/mol.
For GCGTCTACGAAAGTACGC (((..(((....)))))) the same measures were 47.6 °C and -28.4 kcal/mol.
Regarding GATCGACGACTCGATC ((((((....)))))), in data set [1], the Tm turned out to be 48.7 °C. Also, the folding enthalpy in data set [2] is -36.3 kcal/mol.
With GCTTAGAAATAAGC (((((....))))), the Tm in data set [1] is 40.5 °C. Further, in data set [2], the folding enthalpy was -18 kcal/mol.
Take GGACCGGGAAACTGGTCC (((((.(....).))))): in data set [1], the Tm amounted to 58.2 °C. Also, the folding enthalpy in data set [2] is -44.9 kcal/mol.
Consider GATCAACTGGTTGATC ((((((....)))))), for which the Tm in data set [1] amounted to 55.2 °C. Moreover, in data set [2], the folding enthalpy was -39.8 kcal/mol.
Consider GGATGCCGAAAGGCTTCC (((.(((....))).))), for which, in data set [1], the Tm was 60.3 °C. In data set [2], the folding enthalpy is -28.6 kcal/mol.
In the same order, the values of GTGCACGAAAGTGAACAC ((((((....)))..))) are 52 °C and -15.4 kcal/mol.
As for GACAGCGAAAGCTCGGTC ((((((....)))..))), the Tm in data set [1] was determined as 46.8 °C. In addition, the folding enthalpy in data set [2] was -10.6 kcal/mol.
In the same order, the values of GCATTGCGAAAGCTGTGC (((..((....))..))) are 56 °C and -22.2 kcal/mol.
In the same order, the values of GCTATGCGAAAGCAAGC (((.(((....)))))) are 51.7 °C and -17.5 kcal/mol.
In the same order, the values of GGGTGCGAAAGCAGGCCC ((((((....)))..))) are 52.9 °C and -18.2 kcal/mol.
Turning to GCATGATCGAAAGATTGC (((..(((....)))))), the Tm in data set [1] stood at 32.6 °C. The folding enthalpy in data set [2] was -19.9 kcal/mol.
Consider GGTATACGAAAGTAGACC (((.(((....))).))), for which the Tm in data set [1] came to 52.1 °C. For the same sequence, the folding enthalpy in data set [2] was -50.9 kcal/mol.
For GGCTGGGGAAACCTAGCC ((((.((....)).)))) the same measures were 56.2 °C and -42.8 kcal/mol.
On to GATGTCGGAAACGACACC (.(((((....))))).), for which the Tm in data set [1] stood at 40.4 °C. The folding enthalpy in data set [2] was -11.4 kcal/mol.
With GCTGCCCCGAAAGGGAGC (((..(((....)))))), the Tm in data set [1] is 55.2 °C. For the same sequence, the folding enthalpy in data set [2] is -13.3 kcal/mol.
Take GCTGTACGAAAGTATAGC (((.(((....))).))): the Tm in data set [1] amounted to 54 °C. In data set [2], the folding enthalpy is -39.6 kcal/mol.
On to GCCAGGCGAAAGCGCGGC (((..((....))..))), for which the Tm in data set [1] is 59.6 °C. For the same sequence, in data set [2], the folding enthalpy is -18.6 kcal/mol.
Turning to GATCGAACTATCGATC ((((((....)))))), the Tm in data set [1] stood at 50.3 °C. Besides, the folding enthalpy in data set [2] is -43.8 kcal/mol.
In the same order, the values of GATCCCGGACGGGATC ((((((....)))))) are 68.5 °C and -34.5 kcal/mol.
Turning to GGTATAGGAAACCATACC (((((.(....).))))), the Tm in data set [1] came to 36.7 °C. Also, the folding enthalpy in data set [2] is -23.1 kcal/mol.
In the same order, the values of GACAACGAAAGTTCTGTC ((((((....)))..))) are 27 °C and -14.7 kcal/mol.
As to GCAAAGCGAAAGCCGTGC (((..((....))..))), the Tm in data set [1] was 39.9 °C. In addition, the folding enthalpy in data set [2] is -11.4 kcal/mol.
For GCGGAAACGAAAGTTCGC (((..(((....)))))) the same measures were 48.8 °C and -27.5 kcal/mol.
In the same order, the values of GGATAACGAAAGTTCTCC (((.(((....))).))) are 41.3 °C and -32.7 kcal/mol.
In the same order, the values of GGTGTCGAAAGACGACC ((((((....))).))) are 52.6 °C and -19.9 kcal/mol.
For the sequence GATCCCAATGGGGATC ((((((....)))))), the Tm in data set [1] was determined as 60.7 °C. Also, the folding enthalpy in data set [2] was -33.2 kcal/mol.
In the case of GGCAGCGGAAACGCCGCC (((.(((....))).))), in data set [1], the Tm is 61.5 °C. In addition, the folding enthalpy in data set [2] was -31.3 kcal/mol.
In the same order, the values of GCTTAGCGAAAGCAGAGC (((..((....))..))) are 50 °C and -19 kcal/mol.
With ACATAGAAATATGT (((((....))))), in data set [1], the Tm was 24.6 °C. The folding enthalpy in data set [2] is -7.88 kcal/mol.
Take GATCGACGAAAGTCATC (((.(((....)))))): in data set [1], the Tm turned out to be 33.1 °C. Besides, the folding enthalpy in data set [2] is -12.7 kcal/mol.
For GATCTGACGTCAGATC ((((((....)))))), the Tm in data set [1] is 55.5 °C. In addition, the folding enthalpy in data set [2] was -42.6 kcal/mol.
For GATCTGTCTACAGATC ((((((....)))))) the same measures were 54.9 °C and -47.5 kcal/mol.
In the same order, the values of GGGCTGGGAAACTGGCCC ((((..(....)..)))) are 54.3 °C and -48.3 kcal/mol.
On to GCCTCTTCGAAAGAAGGC (((..(((....)))))), for which, in data set [1], the Tm amounted to 39.4 °C. For the same sequence, the folding enthalpy in data set [2] was -14.8 kcal/mol.
With GCCGAATCGAAAGATGGC (((..(((....)))))), in data set [1], the Tm was found to be 46.2 °C. Besides, the folding enthalpy in data set [2] was -26.3 kcal/mol.
GTATCTCGAAAGAGGTAC (((.(((....))).))): the Tm in data set [1] was 48.7 °C. For the same sequence, the folding enthalpy in data set [2] was -34.4 kcal/mol.
As to GGGTCTGGAAACGGATCC ((.((.(....).)).)), the Tm in data set [1] turned out to be 41.8 °C. Further, the folding enthalpy in data set [2] is -33 kcal/mol.
In the same order, the values of GCGTAAGAAATTACGC ((((((....)))))) are 55.3 °C and -40.4 kcal/mol.
Consider GTGCTTGAAAAAGCAC ((((((....)))))), for which, in data set [1], the Tm came to 63.3 °C. Also, in data set [2], the folding enthalpy was -27.9 kcal/mol.
Regarding GGCCGTCCGAAAGGAGCC (((..(((....)))))), the Tm in data set [1] is 43.4 °C. Further, the folding enthalpy in data set [2] is -15.8 kcal/mol.
On to GTCCGGGGAAACCCAGAC (((.(((....))).))), for which, in data set [1], the Tm was 42.8 °C. The folding enthalpy in data set [2] was -29.6 kcal/mol.
Regarding GCTCTCGCGAAAGCGAGC (((..(((....)))))), the Tm in data set [1] worked out at 38.3 °C. Also, the folding enthalpy in data set [2] was -4.57 kcal/mol.
For GGTAACGGAAACGTTATC (.(((((....))))).) the same measures were 46.4 °C and -24.5 kcal/mol.
For GCCAAGGGAAACTTTGGC (((((.(....).))))) the same measures were 48.6 °C and -30.1 kcal/mol.
In the same order, the values of CGGTATCGGAAACGACCG (((..(((....)))))) are 36.3 °C and -27.8 kcal/mol.
For the sequence GCGAGCTTTCGC ((((....)))), the Tm in data set [1] was 50.5 °C. Moreover, in data set [2], the folding enthalpy was -19.3 kcal/mol.
Regarding GACTCGGGAAACCAAGTC ((((.((....)).)))), the Tm in data set [1] is 37.6 °C. Further, the folding enthalpy in data set [2] was -25 kcal/mol.
As to GTTCTAGGAAACCAGAAC (((((.(....).))))), the Tm in data set [1] was 35.6 °C. Moreover, the folding enthalpy in data set [2] is -26.6 kcal/mol.
For the sequence GATCCGTGCTCGGATC ((((((....)))))), the Tm in data set [1] came out at 59.7 °C. Besides, the folding enthalpy in data set [2] is -43.9 kcal/mol.
In the same order, the values of GTTGGCGAAAGCCAGAAC ((((((....)))..))) are 35.1 °C and -8.8 kcal/mol.
With GCGGAGCGAAAGCTTAGC ((..(((....)))..)), the Tm in data set [1] is 52.3 °C. The folding enthalpy in data set [2] is -14.1 kcal/mol.
In the same order, the values of GTCGAACGAAAGTTAGAC (((.(((....))).))) are 52.6 °C and -33.1 kcal/mol.
With GATCCGAACCGGATC ((((((...)))))), the Tm in data set [1] was 57 °C. In addition, in data set [2], the folding enthalpy is -40.2 kcal/mol.
On to GATCTGGGTACAGATC ((((((....)))))), for which the Tm in data set [1] turned out to be 57.7 °C. The folding enthalpy in data set [2] is -38.7 kcal/mol.
For GATCAAGCATTTGATC ((((((....)))))) the same measures were 51 °C and -32.7 kcal/mol.
For GGGTTACGAAAGTAGCCC (((.(((....))).))) the same measures were 59.6 °C and -45.7 kcal/mol.
As for GTGAGTGGAAACACTTGC (..((((....))))..), the Tm in data set [1] came out at 36.4 °C. Also, in data set [2], the folding enthalpy is -23.9 kcal/mol.
With GTACACCGAAAGGTTTAC (((.(((....))).))), the Tm in data set [1] turned out to be 42 °C. Further, in data set [2], the folding enthalpy was -30.6 kcal/mol.
For GCATGCGAAAGCACTGC ((((((....))).))), in data set [1], the Tm was 51.3 °C. The folding enthalpy in data set [2] is -22.3 kcal/mol.
Consider GCTTAAGGAAACTTAAGC (((((((....))))))), for which the Tm in data set [1] is 53.2 °C. The folding enthalpy in data set [2] was -39.6 kcal/mol.
Turning to GCTAGCCGAAAGGCCAGC (((.(((....))).))), the Tm in data set [1] turned out to be 54.3 °C. For the same sequence, the folding enthalpy in data set [2] was -20.8 kcal/mol.
For GACAGTGGAAACGTTGTC ((((..(....)..)))) the same measures were 36.2 °C and -20.9 kcal/mol.
